Measured values from PubChem BioAssay.
Active and inactive are the calls of the source.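 How the source made its calls, unless noted: active means fluorescence slope after compound addition differing from the mean of all tested samples at 99.7% confidence, mostly higher but some lower; inactive means the rest.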

Columns and labels:
[1] = inhibitors of TNFa-induced NFkB p65 translocation, primary screen, imaging, HUVEC, MLSMR starter and 10KST1 sets (AID 438;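 active means inhibition above 20% together with a positive visual image hit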;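 further: compound added about 3h40 before a 20 min TNFalpha stimulation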;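 on inhibition: signal is the nuclear over cytoplasmic p65 intensity ratio per well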); conditions: HUVEC TNFa-induced p65 nuclear translocation; cell count: measured here: nuclei count (cytotoxicity indicator), at 2.08 µM; inhibition: at 2 µM, stronger effect = higher value, 0% TNFa-plus-vehicle, 100% no-TNFa wells
[2] = inhibitors of E-selectin induction by TNFa, primary screen, imaging, HUVEC, immunofluorescence, MLSMR starter and 10KST1 sets (AID 487;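 active means visually confirmed hit in the image check and inhibition above 20%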;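 on inhibition: signal is fraction of cell area covered by stained E-selectin grains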;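 on nuclei count: 100% = median nuclei count of all wells on the same plate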); conditions: HUVEC TNFalpha-induced E-selectin immunofluorescence imaging, at 2 µM; inhibition: stronger effect = higher value; nuclei count: measured here: cell number, toxicity
[3] = DUSP6 inhibitors restoring Erk phosphorylation by chemical complementation, primary imaging in DUSP6-transfected HeLa (AID 609;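 active means compounds giving at least 50% inhibition in the cell-based MKP-3 phosphatase rescue imaging test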;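 on inhibition: phospho-Erk level distribution per well compared with pooled transfected vehicle control wells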); conditions: HeLa MKP-3 transfected, phospho-Erk imaging KS statistic, at 10 µM, cells stimulated with TPA for 15 min
[4] = molecular target: Dual specificity protein phosphatase 6 (Homo sapiens) (UniProt Q16828); assay: as above; conditions: HeLa MKP-3 transfected, phospho-Erk imaging KS statistic; at 10 µM; stronger effect = higher value; cells stimulated with TPA for 15 min
Chain of Dual specificity protein phosphatase 6 (Homo sapiens) (Q16828 whole entry, looked up): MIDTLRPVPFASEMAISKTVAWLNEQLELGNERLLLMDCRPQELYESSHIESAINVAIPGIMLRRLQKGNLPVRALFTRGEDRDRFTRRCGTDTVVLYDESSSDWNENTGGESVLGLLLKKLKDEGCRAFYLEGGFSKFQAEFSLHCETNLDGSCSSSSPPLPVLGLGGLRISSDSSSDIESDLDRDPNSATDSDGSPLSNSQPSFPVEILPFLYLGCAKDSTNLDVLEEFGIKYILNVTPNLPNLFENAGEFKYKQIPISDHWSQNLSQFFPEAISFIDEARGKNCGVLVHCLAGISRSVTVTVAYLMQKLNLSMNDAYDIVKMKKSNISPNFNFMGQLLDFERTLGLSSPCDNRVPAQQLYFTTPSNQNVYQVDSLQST

[5] = molecular target: Voltage-gated potassium channel subunit beta-2 (Rattus norvegicus) (UniProt P62483); assay: KvBeta enzyme negative modulators, primary screen, biochemical, NADPH fluorescence (AID 622;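 active means fluorescence slope higher than the sample average by over 3 SD, cut at about -0.22 in these data, passing the limit was not always enough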;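 further: slope of raw intensity against log time taken from 70 to 1610 s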); conditions: recombinant KvBeta, 4-cyanobenzaldehyde reduction, at 10 µM, stronger effect = higher value
Chain of Voltage-gated potassium channel subunit beta-2 (Rattus norvegicus) (P62483 whole entry, looked up): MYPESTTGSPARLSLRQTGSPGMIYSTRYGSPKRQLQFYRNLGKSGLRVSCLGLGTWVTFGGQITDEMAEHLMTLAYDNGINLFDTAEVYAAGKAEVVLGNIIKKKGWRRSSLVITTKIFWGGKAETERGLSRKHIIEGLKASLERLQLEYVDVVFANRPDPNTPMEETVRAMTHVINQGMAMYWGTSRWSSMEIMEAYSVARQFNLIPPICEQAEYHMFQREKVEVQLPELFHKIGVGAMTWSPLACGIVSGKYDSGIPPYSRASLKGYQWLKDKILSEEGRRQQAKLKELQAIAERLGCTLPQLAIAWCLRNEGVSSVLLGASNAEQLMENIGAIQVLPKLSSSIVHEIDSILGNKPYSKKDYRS

[6] = molecular target: Voltage-gated potassium channel subunit beta-2 (Rattus norvegicus) (UniProt P62483); assay: KvBeta positive modulators, primary screen, biochemical, NADPH fluorescence (AID 623;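 active means NADPH fluorescence slope more negative than the mean of all samples by about 3 SD, 99.7% confidence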;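 further: fluorescence intensity change per second fitted from 20 to 320 s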); conditions: Recombinant KvBeta, NADPH fluorescence decrease slope, 10 min; at 10 µM; stronger effect = lower value
[7] = molecular target: Muscarinic acetylcholine receptor M4 (Homo sapiens) (UniProt P08173); assay: compounds altering M4/GIRK thallium flux, either direction, primary screen, M4 allosteric agonist project, cell-based, HEK293 M4/GIRK, BTC-AM (AID 625); conditions: at 10 µM, actives lie on both sides;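 further: thallium influx through GIRK channels coupled to M4 in HEK293 cells with BTC-AM dye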
Chain of Muscarinic acetylcholine receptor M4 (Homo sapiens) (P08173 whole entry, looked up): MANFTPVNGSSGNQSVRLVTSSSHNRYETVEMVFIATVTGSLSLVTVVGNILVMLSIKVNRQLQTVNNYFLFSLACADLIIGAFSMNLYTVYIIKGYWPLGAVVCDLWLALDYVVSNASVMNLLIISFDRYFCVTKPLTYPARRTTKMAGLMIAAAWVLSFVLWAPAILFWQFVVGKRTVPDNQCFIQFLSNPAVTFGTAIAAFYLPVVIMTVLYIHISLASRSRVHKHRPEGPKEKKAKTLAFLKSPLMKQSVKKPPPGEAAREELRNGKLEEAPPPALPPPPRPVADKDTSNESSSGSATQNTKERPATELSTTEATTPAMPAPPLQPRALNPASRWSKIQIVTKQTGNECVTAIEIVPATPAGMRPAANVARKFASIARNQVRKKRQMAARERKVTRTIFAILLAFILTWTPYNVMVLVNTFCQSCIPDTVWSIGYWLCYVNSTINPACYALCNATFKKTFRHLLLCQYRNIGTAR
Method in brief: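 Material: HEK293 cells with M4 receptor and GIRK channels; Times: cells overnight at 37 °C, BTC-AM loading 1 h, reads 2 min total; Technique: kinetic BTC-AM fluorescence sampled at 1 Hz, 10 s pre-addition baseline; Read-out basis: slope over 15–24 s of trace normalized to starting intensity; Controls: carbachol positive, DMSO negative.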

[8] = inhibitors of larval lipid processing in zebrafish, primary screen, whole organism, PED6 fluorescence, gall bladder and intestine (AID 686;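 active means a full or partial loss of lipid-probe fluorescence in the fish gall bladder, intestine or both, judged by eye; inactive means no fluorescence loss, or compound toxic to the fish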;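 further: larvae 5 to 7 days old with five fish per well; signal comes from phospholipase A2 cleavage of quenched PED6 carried via bile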); conditions: Zebrafish larvae PED6 lipid processing, fluorescence scoring; screened at 20 µM (by protocol)
Method in brief: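 Incubation: overnight exposure of larvae to compound plus PED6 / Test system: live zebrafish larvae aged 5-7 days, whole organism / Amount: 5 larvae per well / Read-out basis: visual per-well fluorescence inhibition score / Signal: visual fluorescence microscopy scoring of gall bladder, gut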

[9] = inhibitors of Chlamydomonas gravitaxis, primary screen, whole organism, Chlamydomonas reinhardtii, WT vs cilia-less mutant, absorbance, 96-well (AID 463189;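 active means inhibition at or above 50% relative to wild type and mutant plate controls; inactive means inhibition below 50%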;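 further: 0% = wild type cc124 cells in DMSO and 100% = ciliumless bld1 mutant cells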); conditions: OD600 absorbance, 2 days, at 10 µM, stronger effect = higher value
[10] = measured here: cell density z-score
[11] = measured here: nuclear c-Myc green intensity z-score
[12] = measured here: nuclear pErk red intensity z-score, stronger effect = higher value

Row | SMILES | cell count [1] | inhibition [1] | inhibition [2] | nuclei count [2] [%] | z-score [3, 10] | z-score [3, 11] | z-score [3, 12] | inhibition [4] | fluorescence slope [5] | NADPH fluorescence slope [6] | fluorescence slope [7] | outcome [8] | inhibition [9]
1 | CC(C(=O)NC(=O)NCc1ccccc1)N1C(=O)c2ccccc2C1=O (stereo unspecified) | 655 | 6.1% (inactive) | -28.7% (inactive) | 94.9 | 0.127 | 0.0595 | -0.687 | -11.4% (inactive) | -0.461 (inactive) | -4.3e-05 (inactive) | 0.00457 (inactive) | inactive | -4.8% (inactive)
2 | NC(=O)CSc1nnc2n(-c3ccccc3)c(=O)c3c4c(sc3n12)CCCCC4 | 376 | -1.4% (inactive) | -45.3% (inactive) | 193 | -0.963 | 1.04 | 0.285 | -2.59% (inactive) | -0.51 (inactive) | -0.000119 (inactive) | 0.00448 (inactive) | inactive | 7.56% (inactive)
3 | CC(=O)N1CCN(C2c3cccc4cccc(c34)C2NS(=O)(=O)c2ccccc2)CC1 (stereo unspecified) | 507 | -0.3% (inactive) | -19.2% (inactive) | 101 | 1.9 | -1.56 | -0.633 | 33.3% (inactive) | -0.462 (inactive) | -4.4e-05 (inactive) | 0.00522 (inactive) | inactive | 30.1% (inactive)
4 | O=C(C/C(=N/O)c1ccccc1O)C(F)F | 454 | -0.6% (inactive) | -48.8% (inactive) | 164 | -0.709 | 1.7 | 1.49 | 9.37% (inactive) | -0.451 (inactive) | -2.7e-05 (inactive) | 0.0043 (inactive) | inactive | -1.93% (inactive)
5 | COc1ccc(CN(C#N)c2nc(SC)nc(N(C)C)n2)cc1 | 720 | -0.6% (inactive) | -41.4% (inactive) | 137 | 0.386 | 1.03 | 0.357 | -3.95% (inactive) | -0.451 (inactive) | -4.7e-05 (inactive) | 0.00509 (inactive) | inactive | -6.51% (inactive)
6 | c1nc(NC2CCCCC2)c2[nH]cnc2n1 | 743 | -1.9% (inactive) | -76.5% (inactive) | 168 | -1.06 | 0.0486 | -0.156 | 9.91% (inactive) | -0.483 (inactive) | -6.4e-05 (inactive) | 0.00575 (inactive) | inactive | 3.23% (inactive)
7 | O=C(NCc1ccccn1)c1coc(=O)c(Br)c1 | 542 | -1% (inactive) | 22.6% (inactive) | 119 | -0.164 | 0.668 | -0.53 | 9.61% (inactive) | -0.481 (inactive) | -4e-05 (inactive) | 0.00581 (inactive) | inactive | 10.6% (inactive)
8 | CCCc1cc(=O)oc2c(C)c(O)c(CN3CCCCC3)cc12 | 657 | -2.4% (inactive) | -23.3% (inactive) | 157 | -0.426 | -0.355 | 0.314 | 1.04% (inactive) | -0.00538 (inactive) | -1.8e-06 (inactive) | 0.00467 (inactive) | inactive | 0.97% (inactive)
9 | Cc1ccc(C(=O)C2=C(O)C(=O)N(CCN3CCOCC3)C2c2ccccn2)o1 (stereo unspecified) | 403 | 1.7% (inactive) | -75.7% (inactive) | 147 | -0.208 | -0.969 | -0.257 | -0.608% (inactive) | -0.474 (inactive) | -0.0001 (inactive) | 0.00402 (inactive) | inactive | -7.55% (inactive)
10 | COc1ccc(-n2ncc3c(NCCCn4ccnc4)ncnc32)cc1 | 614 | -4% (inactive) | 0.9% (inactive) | 170 | -0.682 | 1.35 | -0.266 | 3.42% (inactive) | -0.394 (inactive) | -5.9e-06 (inactive) | 0.00474 (inactive) | inactive | 1.19% (inactive)
11 | CN(C)c1cccc2c(S(=O)(=O)N3CCOCC3)cccc12 | 607 | -7.5% (inactive) | -24.7% (inactive) | 157 | -2.51 | 1.31 | -0.367 | -9.91% (inactive) | -0.275 (inactive) | -7.8e-05 (inactive) | 0.00799 (inactive) | inactive | -1.61% (inactive)
12 | Cc1cc(=O)[nH]c(COc2ccccc2)n1 | 687 | -9.9% (inactive) | -104% (inactive) | 162 | 0.188 | 0.603 | 0.438 | 3.49% (inactive) | -0.432 (inactive) | -2e-05 (inactive) | 0.00544 (inactive) | inactive | -9.35% (inactive)
13 | CC(C)c1ccc(O)c(N)c1 | 660 | -20.9% (inactive) | -16.4% (inactive) | 180 | 1.39 | -1.5 | 0.0534 | 22.1% (inactive) | -0.527 (inactive) | -1.2e-05 (inactive) | 0.00607 (inactive) | inactive | 11.1% (inactive)
14 | O=c1c2c3c(sc2n2cnnc2n1C1CCCCC1)CCC3 | 363 | -3.6% (inactive) | -2% (inactive) | 172 | -0.995 | -0.714 | 0.683 | -2.59% (inactive) | -0.434 (inactive) | -0.000131 (inactive) | 0.00453 (inactive) | inactive | 33.2% (inactive)
15 | O=c1cc(N2CCCCC2)nc2n1CCCS2 | 568 | 2.3% (inactive) | 20.6% (inactive) | 149 | 0.266 | -0.928 | -0.473 | 29.7% (inactive) | -0.39 (inactive) | -1.9e-05 (inactive) | 0.00586 (inactive) | inactive | 33.9% (inactive)
16 | COC(=O)C(NC(=O)c1ccco1)(Nc1nc(C)cs1)C(F)(F)F (stereo unspecified) | 365 | -1.1% (inactive) | -89.2% (inactive) | 178 | -0.487 | 0.248 | 1.38 | -6.59% (inactive) | -0.459 (inactive) | -9.6e-05 (inactive) | 0.00502 (inactive) | inactive | 14.1% (inactive)
17 | Cn1c(N)c(C#N)c2c(c1=S)CSC(C)(C)C2 | 571 | -20% (inactive) | -64.2% (inactive) | 144 | 0.44 | -1.23 | -1.03 | 25.8% (inactive) | -0.446 (inactive) | -6.4e-06 (inactive) | 0.00454 (inactive) | inactive | 9.9% (inactive)
18 | Cc1cc2ccccc2cc(C)c1=O | 388 | -6.2% (inactive) | -120% (inactive) | 168 | 1.48 | 0.00969 | -1.01 | -0.584% (inactive) | -0.453 (inactive) | -9e-05 (inactive) | 0.00444 (inactive) | inactive | -12% (inactive)
19 | CC1(C)Cc2nc(NCCN3CCOCC3)c(C#N)cc2CO1 | 586 | -8.3% (inactive) | -133% (inactive) | 149 | 0.143 | 0.853 | 0.307 | -0.233% (inactive) | -0.486 (inactive) | -8.5e-05 (inactive) | 0.00414 (inactive) | inactive | -7.98% (inactive)
20 | CC(C)C(=O)N1CCN(c2nc(-c3ccccc3)c3c(c2C#N)CC(C)(C)OC3)CC1 | 607 | -3.4% (inactive) | -9.6% (inactive) | 163 | 0.152 | 0.868 | -0.257 | -2.29% (inactive) | -0.366 (inactive) | -2.4e-05 (inactive) | 0.00797 (inactive) | inactive | 26.8% (inactive)
21 | CCCCc1nc(N2CCOCC2)c(C#N)c2c1COC(C)(C)C2 | 530 | -4.2% (inactive) | -202% (inactive) | 149 | 1.13 | -0.937 | -0.238 | 15.4% (inactive) | -0.458 (inactive) | -6.7e-05 (inactive) | 0.00404 (inactive) | inactive | 1.03% (inactive)
22 | CC1CCN(c2ncnc3c2cnn3Cc2ccc(Cl)cc2)CC1 | 549 | -8.1% (inactive) | 2.1% (inactive) | 135 | -0.011 | 0.63 | 0.724 | 13.9% (inactive) | -0.348 (inactive) | -1.7e-05 (inactive) | 0.00585 (inactive) | inactive | 4.22% (inactive)
23 | O=C(Nc1ncccc1Cl)c1cccc(F)c1 | 527 | 0.8% (inactive) | 19.5% (inactive) | 88.6 | -1.41 | 0.161 | -0.3 | 3.42% (inactive) | -0.419 (inactive) | 1.2e-05 (inactive) | 0.0047 (inactive) | inactive | 34.1% (inactive)
24 | CN1CC2(C)CN(C(c3ccccc3)c3ccccc3)CC(C)(C1)C2O (stereo unspecified) | 529 | -8.9% (inactive) | -136% (inactive) | 154 | 1.6 | -0.0767 | -1.37 | 3.42% (inactive) | -0.479 (inactive) | -8.8e-05 (inactive) | 0.00415 (inactive) | inactive | -0.999% (inactive)
25 | CCc1nc(N2CCOCC2)c(C#N)c2c1CCCC2 | 397 | -6.2% (inactive) | -105% (inactive) | 121 | 0.0216 | 0.691 | -0.389 | 9.42% (inactive) | -0.482 (inactive) | -6.5e-05 (inactive) | 0.00431 (inactive) | inactive | 29.5% (inactive)
26 | Cc1ccc(NC(=O)Cn2nc(C)c3ccccc3c2=O)cc1 | 576 | -1.6% (inactive) | -60.9% (inactive) | 134 | 1 | -0.268 | 1.91 | 9.07% (inactive) | -0.496 (inactive) | -0.000121 (inactive) | 0.00582 (inactive) | inactive | -6.33% (inactive)
27 | COc1ccc(OC)c(C2/C(=C(/O)c3ccccc3)C(=O)C(=O)N2Cc2ccco2)c1 (stereo unspecified) | 675 | -11.7% (inactive) | -58% (inactive) | 169 | 0.317 | -0.841 | 0.437 | -11.4% (inactive) | -0.522 (inactive) | -2.7e-05 (inactive) | 0.00485 (inactive) | inactive | 5.53% (inactive)
